# In ChEMBL document CHEMBL1136724 (J Med Chem, 2003):
# Legend:
# Nitric oxide synthase 1 [1] = molecular target: T1, Nitric oxide synthase 1 (Homo sapiens, UniProt P29475); test: Inhibitory activity against human neuronal nitric oxide synthase
# [2] = molecular target: Nitric oxide synthase, inducible (Homo sapiens, UniProt P35228); test: Inhibitory activity of compound against human inducible nitric oxide synthase
# [3] = Pharmacokinetic parameter pKa for amidine group of compound was evaluated; assay type: physicochemical
# [4] = molecular target: T2, Nitric oxide synthase 3 (Homo sapiens) (UniProt P29474); test: Inhibitory activity of 100 uM compound against human endothelial nitric oxide synthase; Range is […]%-[…]%
# T2 sequence (whole entry): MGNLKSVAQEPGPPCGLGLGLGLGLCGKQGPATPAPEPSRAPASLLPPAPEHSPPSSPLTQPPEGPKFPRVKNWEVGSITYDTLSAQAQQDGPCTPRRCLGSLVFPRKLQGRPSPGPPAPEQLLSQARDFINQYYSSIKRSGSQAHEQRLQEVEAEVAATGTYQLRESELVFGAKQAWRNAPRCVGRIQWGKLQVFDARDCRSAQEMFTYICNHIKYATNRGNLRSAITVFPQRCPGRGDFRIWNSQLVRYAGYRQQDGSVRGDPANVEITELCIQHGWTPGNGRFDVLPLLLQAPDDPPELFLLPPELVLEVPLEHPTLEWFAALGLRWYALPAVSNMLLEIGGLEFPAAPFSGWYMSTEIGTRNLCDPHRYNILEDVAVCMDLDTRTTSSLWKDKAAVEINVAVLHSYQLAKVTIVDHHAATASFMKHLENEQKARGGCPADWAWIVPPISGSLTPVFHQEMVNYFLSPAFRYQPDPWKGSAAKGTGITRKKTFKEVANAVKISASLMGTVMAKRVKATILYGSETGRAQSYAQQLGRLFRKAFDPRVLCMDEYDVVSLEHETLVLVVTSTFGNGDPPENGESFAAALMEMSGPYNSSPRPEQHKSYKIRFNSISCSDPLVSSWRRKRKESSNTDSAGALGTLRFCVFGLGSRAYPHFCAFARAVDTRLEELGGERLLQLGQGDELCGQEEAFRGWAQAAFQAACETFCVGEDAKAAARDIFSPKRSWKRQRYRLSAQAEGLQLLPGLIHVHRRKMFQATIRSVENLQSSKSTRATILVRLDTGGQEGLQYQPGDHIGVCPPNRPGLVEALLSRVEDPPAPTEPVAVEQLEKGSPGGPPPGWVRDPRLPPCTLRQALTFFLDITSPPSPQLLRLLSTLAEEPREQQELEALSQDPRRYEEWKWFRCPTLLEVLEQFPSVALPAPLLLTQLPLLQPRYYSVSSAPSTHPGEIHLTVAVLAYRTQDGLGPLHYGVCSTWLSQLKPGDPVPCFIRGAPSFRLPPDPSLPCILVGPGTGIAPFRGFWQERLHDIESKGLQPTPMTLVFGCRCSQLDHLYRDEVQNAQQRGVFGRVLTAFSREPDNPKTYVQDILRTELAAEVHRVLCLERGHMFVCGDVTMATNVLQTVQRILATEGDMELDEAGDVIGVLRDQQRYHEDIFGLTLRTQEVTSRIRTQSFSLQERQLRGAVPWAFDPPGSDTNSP
# Rattus norvegicus [5] = test: Inhibition of LPS induced nitrite production in rat following 4 hr of oral administration; assay type: functional; settings: read-out: ID50 (the source's name)
# DLD-1 = test: Inhibitory activity against synthesis of inducible nitric oxide synthase by DLD-1 cells; assay type: functional, cell-based; settings: Homo sapiens
# How it was run: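 Intact human DLD-1 cells preincubated with a cytokine cocktail to induce NO production; inhibition of NO production measured; IC50 is the mean of at least two separate measurements.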
# Nitric oxide synthase 3 = molecular target: T3, Nitric oxide synthase 3 (Homo sapiens, UniProt P29474); test: Inhibitory activity against human endothelial nitric oxide synthase
# T3 sequence (P29474 whole entry): T2 sequence (whole entry)
# Nitric oxide synthase 1 [6] = molecular target: T1, Nitric oxide synthase 1; test: Inhibitory activity of 100 uM compound against human neuronal nitric oxide synthase; Range is […]%-[…]%
# [7] = molecular target: T2, Nitric oxide synthase 3 (Homo sapiens); test: Inhibitory activity of 100 uM compound against human endothelial nitric oxide synthase
# Nitric oxide synthase 1 [8] = molecular target: T1, Nitric oxide synthase 1; test: Inhibitory activity of 100 uM compound against human neuronal nitric oxide synthase; range is […]%-[…]%; settings: at 100 µM
# [9] = molecular target: T2, Nitric oxide synthase 3 (Homo sapiens); test: Inhibitory activity of 100 uM compound against human endothelial nitric oxide synthase; range is […]%-[…]%; settings: at 100 µM
# Rattus norvegicus [10] = species on record: Rattus norvegicus; test: animal or person
# T1 sequence (P29475 whole entry): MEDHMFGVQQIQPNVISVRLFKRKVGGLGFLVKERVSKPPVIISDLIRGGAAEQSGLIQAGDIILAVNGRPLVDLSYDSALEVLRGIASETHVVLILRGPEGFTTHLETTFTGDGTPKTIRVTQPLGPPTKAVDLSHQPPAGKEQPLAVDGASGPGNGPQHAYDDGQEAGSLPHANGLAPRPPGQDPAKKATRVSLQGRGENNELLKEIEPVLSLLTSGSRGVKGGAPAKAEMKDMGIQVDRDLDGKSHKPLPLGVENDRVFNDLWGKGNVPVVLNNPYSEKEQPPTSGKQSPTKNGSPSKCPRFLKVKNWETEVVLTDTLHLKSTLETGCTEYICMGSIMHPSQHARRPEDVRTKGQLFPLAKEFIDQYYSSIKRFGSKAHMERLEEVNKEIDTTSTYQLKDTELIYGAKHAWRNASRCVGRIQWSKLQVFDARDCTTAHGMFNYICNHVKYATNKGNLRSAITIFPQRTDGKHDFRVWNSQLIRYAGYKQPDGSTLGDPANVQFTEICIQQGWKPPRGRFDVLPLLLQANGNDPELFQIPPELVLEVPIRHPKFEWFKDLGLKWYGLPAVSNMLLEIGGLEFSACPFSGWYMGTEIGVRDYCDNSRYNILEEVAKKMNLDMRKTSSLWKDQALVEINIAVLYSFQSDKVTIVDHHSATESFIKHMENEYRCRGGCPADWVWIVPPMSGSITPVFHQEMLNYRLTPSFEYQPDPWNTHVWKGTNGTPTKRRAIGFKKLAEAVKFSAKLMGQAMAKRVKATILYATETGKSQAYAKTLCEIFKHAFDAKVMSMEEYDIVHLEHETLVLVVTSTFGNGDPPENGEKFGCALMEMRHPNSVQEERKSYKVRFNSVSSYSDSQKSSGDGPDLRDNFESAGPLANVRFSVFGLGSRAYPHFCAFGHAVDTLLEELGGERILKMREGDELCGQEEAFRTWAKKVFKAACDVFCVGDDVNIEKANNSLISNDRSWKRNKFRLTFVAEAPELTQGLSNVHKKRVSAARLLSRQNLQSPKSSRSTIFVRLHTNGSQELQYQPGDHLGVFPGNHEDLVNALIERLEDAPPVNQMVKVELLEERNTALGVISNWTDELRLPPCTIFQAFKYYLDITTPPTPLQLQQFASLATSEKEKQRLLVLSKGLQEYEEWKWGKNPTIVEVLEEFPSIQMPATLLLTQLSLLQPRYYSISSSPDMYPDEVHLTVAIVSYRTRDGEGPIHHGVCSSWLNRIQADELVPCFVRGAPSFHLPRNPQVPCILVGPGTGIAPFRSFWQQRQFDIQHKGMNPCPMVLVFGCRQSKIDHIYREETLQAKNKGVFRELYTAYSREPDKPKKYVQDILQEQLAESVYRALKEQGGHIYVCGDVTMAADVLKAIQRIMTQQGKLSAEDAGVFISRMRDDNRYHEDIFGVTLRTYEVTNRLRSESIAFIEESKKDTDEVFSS
# Nitric oxide synthase, inducible, sequence (P35228 whole entry): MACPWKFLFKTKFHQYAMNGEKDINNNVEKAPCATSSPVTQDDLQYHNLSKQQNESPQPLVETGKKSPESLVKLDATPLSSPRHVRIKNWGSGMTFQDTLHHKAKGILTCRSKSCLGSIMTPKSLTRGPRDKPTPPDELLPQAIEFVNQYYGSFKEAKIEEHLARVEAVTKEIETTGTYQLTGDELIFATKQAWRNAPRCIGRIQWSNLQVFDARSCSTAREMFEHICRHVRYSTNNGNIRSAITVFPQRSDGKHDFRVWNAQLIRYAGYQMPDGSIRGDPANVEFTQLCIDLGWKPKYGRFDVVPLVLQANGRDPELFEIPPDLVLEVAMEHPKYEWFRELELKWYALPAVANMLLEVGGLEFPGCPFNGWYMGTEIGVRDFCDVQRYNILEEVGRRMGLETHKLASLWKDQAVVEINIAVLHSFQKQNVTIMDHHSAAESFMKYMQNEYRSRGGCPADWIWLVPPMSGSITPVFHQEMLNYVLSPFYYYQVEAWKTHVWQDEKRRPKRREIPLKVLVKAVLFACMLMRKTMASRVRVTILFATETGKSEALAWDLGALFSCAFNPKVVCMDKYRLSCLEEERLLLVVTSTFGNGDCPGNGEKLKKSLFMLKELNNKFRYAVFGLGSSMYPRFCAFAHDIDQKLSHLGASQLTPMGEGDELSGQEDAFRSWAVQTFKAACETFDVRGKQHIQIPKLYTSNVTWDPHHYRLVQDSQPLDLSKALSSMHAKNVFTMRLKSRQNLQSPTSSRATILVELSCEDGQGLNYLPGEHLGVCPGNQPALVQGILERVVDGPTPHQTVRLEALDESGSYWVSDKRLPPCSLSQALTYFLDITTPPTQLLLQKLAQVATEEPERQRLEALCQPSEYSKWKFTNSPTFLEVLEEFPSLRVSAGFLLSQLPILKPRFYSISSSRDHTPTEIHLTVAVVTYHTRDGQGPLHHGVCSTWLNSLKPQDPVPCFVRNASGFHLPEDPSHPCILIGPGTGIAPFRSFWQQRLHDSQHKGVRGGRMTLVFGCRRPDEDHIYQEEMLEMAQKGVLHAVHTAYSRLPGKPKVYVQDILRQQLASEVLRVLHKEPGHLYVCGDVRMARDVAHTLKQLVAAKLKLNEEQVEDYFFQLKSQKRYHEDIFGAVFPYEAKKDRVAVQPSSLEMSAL
SMILES,IC50 (Nitric oxide synthase 1 [1]),IC50 [2],ED50 (Rattus norvegicus [5]),IC50 (DLD-1),also measured
N#Cc1ccc(C(=O)N2CCC3(CC2)N=C(N)c2c(F)ccc(F)c2N3)cc1,3.3 µM,0.048 µM,3 µmol/kg,1.6 µM,pKa [3]: 8.4; inhibition [4]: 50%
NC1=NC(C2CCC2)Nc2cccc(F)c21 (configuration not stated),1 µM,0.02 µM,> 30 µmol/kg,1.2 µM,IC50 (Nitric oxide synthase 3): 4.6 µM
CCOC(=O)N1CCC2(CC1)N=C(N)c1c(F)cccc1N2,40 µM,0.035 µM,,9.6 µM,IC50 (Nitric oxide synthase 3): 100 µM
NC1=NC(c2ccccc2)Nc2ccccc21 (configuration not stated),,2.5 µM,,,
CCOC(=O)N1CCC2(CC1)N=C(N)c1sccc1N2,50 µM,0.3 µM,,> 500 µM,IC50 (Nitric oxide synthase 3): 100 µM
CC1N=C(N)c2ccccc2N1 (configuration not stated),,9.8 µM,,,
NC1=NC(C2CCC2)Nc2ccccc21 (configuration not stated),,1.1 µM,,,
CSCCOC(=O)N1CCC2(CC1)N=C(N)c1c(F)cccc1N2,,0.039 µM,,11 µM,inhibition (Nitric oxide synthase 1 [6]): 50%; inhibition [4]: 50%
CCC1(C)N=C(N)c2ccccc2N1 (configuration not stated),,32 µM,,,
CC1(C)N=C(N)c2ccccc2N1,,52 µM,,,
NC1=NC2(CCN(C(=O)c3ccsc3)CC2)Nc2cccc(F)c21,70 µM,0.067 µM,,12 µM,inhibition [7]: < 25%
CC(=N)NCCCC[C@H](N)C(=O)O [L-NIL],1.5 µM,0.1 µM,9 µmol/kg,2.8 µM,IC50 (Nitric oxide synthase 3): 2.6 µM
NC1=NC(c2ccc(F)cc2)Nc2cccc(F)c21 (configuration not stated),3.5 µM,0.05 µM,> 30 µmol/kg,4 µM,inhibition [7]: < 25%
N#Cc1ccc(C(=O)N2CCC3(CC2)N=C(N)c2c(F)cccc2N3)cc1,12 µM,0.027 µM,14 µmol/kg,4.5 µM,pKa [3]: 9.1; inhibition [4]: 50%
CCOC(=O)N1CCC2(CC1)N=C(N)c1c(Cl)cccc1N2,,0.047 µM,,9.2 µM,inhibition (Nitric oxide synthase 1 [8]): 50%; inhibition [9]: 50%
NC1=NC2(CCNCC2)Nc2ccccc21,,~50 µM,,,
NC1=NC(C2CCCC2)Nc2ccccc21 (configuration not stated),,4.5 µM,,,
NC1=NC(C2CC2)Nc2ccccc21 (configuration not stated),,1.1 µM,,,
NC1=NCNc2ccccc21,,40 µM,,,
N#Cc1ccc(C(=O)N2CCC3(CC2)N=C(N)c2c(F)ccc(F)c2N3)cn1,,,3 µmol/kg,0.9 µM,ED50 (Rattus norvegicus [10]): ~10 µmol/kg; inhibition [4]: 50%
CCC1N=C(N)c2ccccc2N1 (configuration not stated),,0.9 µM,,,
NC1=NC(c2ccco2)Nc2c(F)ccc(F)c21 (configuration not stated),0.06 µM,0.002 µM,16 µmol/kg,0.2 µM,IC50 (Nitric oxide synthase 3): 0.18 µM
NC1=NC(c2cccs2)Nc2ccccc21 (configuration not stated),,0.4 µM,,,
CNC(=N)NCCC[C@H](N)C(=O)O [TILARGININE],,,700 µmol/kg,21 µM,
COC(=O)[C@@H](N)CCCNC(=N)N[N+](=O)[O-] [L-NAME],0.15 µM,,> 300 µmol/kg,> 300 µM,
N=C(N)NN [PIMAGEDINE],5.9 µM,3.9 µM,,> 1000 µM,IC50 (Nitric oxide synthase 3): 100 µM
NC1=NC(c2ccco2)Nc2ccccc21 (configuration not stated),,0.2 µM,,,
